Assay results from ChEMBL document CHEMBL1139238, “Preparation of two sets of 5,6,7-trioxygenated dihydroflavonol derivatives as free radical scavengers and neuronal cell protectors to oxidative damage” (Bioorg Med Chem, 2009).
pEC50, pIC50: −log10 of the molar value. Activity calls are given as the source filed them. The rule behind the calls is not given here.

Legend:
[1] = system: Liver; test: Antioxidant activity against FeSO4-induced lipid peroxidation in rat liver homogenate assessed as inhibition of malondialdehyde release at < 5 uM after 1 hr by thiobarbituric acid assay relative quercetin; format: functional, tissue-based
Summary of the method: (§1)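 Rat (Sprague-Dawley) liver homogenate in ice-cold PBS; peroxidation driven by FeSO4 (4 μM) plus vitamin C (50 μM). Compounds at 0.1–100 μM, 37 °C for 1 h in capped tubes. Then 20% TCA for 30 min at room temperature, followed by 0.1 M HCl and 1% TBA at 99 °C for 1 h. After centrifugation, MDA read at 532 nm. Quercetin is the standard; n = 3, means ± SD.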

[2] = Antioxidant activity assessed as superoxide radical scavenging activity by spectrophotometry; format: functional
Summary of the method: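 Superoxide generated by NADH (78 μM), nitroblue tetrazolium (50 μM) and phenazine methosulfate (5 μM) in 16 mM Tris–HCl, pH 8.0, with compounds at various concentrations. Read at 560 nm after 5 min at room temperature. Blanks lack phenazine methosulfate; quercetin and vitamin C are references.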

[3] = system: Radical scavenging activity; test: Antioxidant activity assessed as DPPH free radical scavenging activity by spectrophotometry; format: functional
Summary of the method: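 DPPH (0.4 mg/mL) in methanol mixed with compounds (DMSO solutions) at various concentrations. Incubated 30 min at 37 °C, absorbance read at 517 nm. Methanolic DPPH alone serves as control; quercetin and vitamin C are the reference scavengers.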

[4] = system: Liver; test: Antioxidant activity against FeSO4-induced lipid peroxidation in rat liver homogenate assessed as inhibition of malondialdehyde release at 6 to 100 uM after 1 hr by thiobarbituric acid assay relative quercetin; format: functional, tissue-based; summary of the method: as §1
[5] = system: Liver; test: tissue or blood; settings: Rattus norvegicus, 1 h
[6] = system: PC-12; test: Cytoprotective activity against H2O2-induced cell death in rat PC12 cells assessed as increase in cell viability at 8 ug/ml preincubated 2 hrs before H2O2 challenge measured after 4 hrs by MTT assay relative to control; format: functional
Summary of the method: (§2)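 PC12 cells from Shanghai Institute of Cell Biology, grown at 37 °C in 5% CO2 in high-glucose DMEM with 10% heat-inactivated calf serum and penicillin/streptomycin. Cells seeded at 6×10^3/well and used 36 h later. Compound in DMSO diluted in medium, 2 h pretreatment, then 500 µM H2O2 (final) for 4 h. MTT (5 mg/mL) for 3 h, formazan dissolved in DMSO, read at 570 nm. Gain is %OD(drug)/OD(normal) minus %OD(DMSO)/OD(normal).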

[7] = system: PC-12; test: Cytoprotective activity against H2O2-induced cell death in rat PC12 cells assessed as increase in cell viability at 16 ug/ml preincubated 2 hrs before H2O2 challenge measured after 4 hrs by MTT assay relative to control; format: functional; summary of the method: as §2
[8] = system: PC-12; test: Cytoprotective activity against H2O2-induced cell death in rat PC12 cells assessed as increase in cell viability at 32 ug/ml preincubated 2 hrs before H2O2 challenge measured after 4 hrs by MTT assay relative to control; format: functional; summary of the method: as §2
[9] = system: PC-12; test: Cytoprotective activity against H2O2-induced cell death in rat PC12 cells assessed as increase in cell viability preincubated 2 hrs before H2O2 challenge measured after 4 hrs by MTT assay; format: functional, cell-based
[10] = target: Xanthine dehydrogenase/oxidase (Rattus norvegicus) (UniProt P22985); test: Inhibition of xanthine oxidase assessed as formation of formazan after 2 hrs by spectrophotometry; design: concentration or dose not given beside the values
[11] = target: Xanthine dehydrogenase/oxidase (Rattus norvegicus) (UniProt P22985); test: Inhibition of xanthine oxidase assessed as formation of formazan at 16 ug/ml after 2 hrs by spectrophotometry

Chain of Xanthine dehydrogenase/oxidase (Rattus norvegicus) (P22985 whole entry, looked up): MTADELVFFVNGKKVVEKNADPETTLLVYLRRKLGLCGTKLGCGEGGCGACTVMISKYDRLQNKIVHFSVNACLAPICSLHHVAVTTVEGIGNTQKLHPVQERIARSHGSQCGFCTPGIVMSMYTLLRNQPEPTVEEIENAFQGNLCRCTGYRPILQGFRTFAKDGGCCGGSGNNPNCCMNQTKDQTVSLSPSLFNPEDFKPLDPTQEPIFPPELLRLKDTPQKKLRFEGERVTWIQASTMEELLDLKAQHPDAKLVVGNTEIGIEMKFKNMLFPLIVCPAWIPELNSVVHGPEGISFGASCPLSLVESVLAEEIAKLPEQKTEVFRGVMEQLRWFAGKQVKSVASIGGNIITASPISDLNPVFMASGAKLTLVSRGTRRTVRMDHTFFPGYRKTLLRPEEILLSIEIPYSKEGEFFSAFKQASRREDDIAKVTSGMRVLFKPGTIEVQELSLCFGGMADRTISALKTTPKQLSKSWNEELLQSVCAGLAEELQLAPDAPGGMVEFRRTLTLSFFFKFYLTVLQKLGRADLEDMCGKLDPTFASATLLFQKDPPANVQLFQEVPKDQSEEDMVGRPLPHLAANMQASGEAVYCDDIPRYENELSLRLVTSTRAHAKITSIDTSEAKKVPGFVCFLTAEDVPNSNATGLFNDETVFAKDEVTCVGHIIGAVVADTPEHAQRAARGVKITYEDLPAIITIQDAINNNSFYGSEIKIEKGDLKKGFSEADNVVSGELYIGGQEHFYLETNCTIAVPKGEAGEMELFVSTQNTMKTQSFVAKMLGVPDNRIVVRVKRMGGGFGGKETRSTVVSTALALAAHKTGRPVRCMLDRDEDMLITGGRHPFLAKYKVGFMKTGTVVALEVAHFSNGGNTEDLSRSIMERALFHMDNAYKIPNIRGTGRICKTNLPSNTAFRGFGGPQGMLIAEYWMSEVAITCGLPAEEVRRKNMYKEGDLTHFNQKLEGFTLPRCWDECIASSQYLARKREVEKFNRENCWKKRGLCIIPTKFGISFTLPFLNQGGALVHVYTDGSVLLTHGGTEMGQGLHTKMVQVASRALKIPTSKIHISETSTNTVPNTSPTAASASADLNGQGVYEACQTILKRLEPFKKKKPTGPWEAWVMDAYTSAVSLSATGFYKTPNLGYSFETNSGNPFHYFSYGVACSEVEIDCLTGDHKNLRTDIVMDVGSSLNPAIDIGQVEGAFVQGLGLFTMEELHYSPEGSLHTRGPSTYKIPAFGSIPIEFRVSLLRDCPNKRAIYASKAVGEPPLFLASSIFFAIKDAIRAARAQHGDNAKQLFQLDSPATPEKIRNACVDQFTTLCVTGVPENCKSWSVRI

| SMILES | Activity [1] | pEC50 [2] | pEC50 [3] | Activity [4] | pIC50 [5] | Activity [6] [%] | Activity [7] [%] | Activity [8] [%] | pEC50 [9] | Activity [10] [%] | pIC50 [11] |
| --- | --- | --- | --- | --- | --- | --- | --- | --- | --- | --- | --- |
| COc1cc([C@H]2Oc3cc(OC)c(OC)c(OC)c3C(=O)[C@@H]2O)ccc1O (racemic) | inactive | 4.01 | 4.56 | Active | 5.26 | – | – | – | – | – | – |
| COc1cc2c(c(OC)c1OC)C(=O)[C@H](O)[C@H](c1ccccc1O)O2 (racemic) | – | 3.78 | 4.08 | – | 4.57 | – | – | – | – | – | – |
| O=c1c(O)c(-c2ccc(O)c(O)c2)oc2cc(O)cc(O)c12 [QUERCETIN] | – | 4.39 | 5.26 | – | 5.22 | 28.9 | 42.6 | 61.7 | 4.17 | – | – |
| COc1ccc([C@H]2Oc3cc(OC)c(OC)c(OC)c3C(=O)[C@@H]2O)cc1O (racemic) | – | 3.95 | 3.91 | – | – | – | – | – | – | – | – |
| COc1cc([C@@H]2Oc3cc(OC)c(OC)c(OC)c3C(=O)[C@@H]2O)cc(OC)c1O (racemic) | – | 4.26 | 4.27 | – | 4.98 | – | – | – | – | – | – |
| COc1ccc([C@@H]2Oc3cc(OC)c(OC)c(OC)c3C(=O)[C@@H]2O)cc1 (racemic) | – | – | – | – | – | 0.6 | 3.4 | 2.1 | – | 24.9 | – |
| COc1ccc([C@@H]2Oc3cc(OC)c(OC)c(OC)c3C(=O)[C@@H]2O)cc1OC (racemic) | – | – | – | – | 4.54 | -2.5 | 1.9 | 2.4 | – | 46.6 | – |
| COc1ccc([C@H]2Oc3cc(OC)c(O)c(OC)c3C(=O)[C@@H]2O)cc1 (racemic) | – | – | 4.02 | – | 4.92 | 19.5 | 37.2 | 53.6 | 4.08 | 21.1 | – |
| COc1cc2c(c(OC)c1OC)C(=O)[C@H](O)[C@@H](c1ccc(O)c(O)c1)O2 (racemic) | – | 4.00 | 5.14 | – | 4.98 | 40.5 | 56.1 | 74.5 | 4.48 | 58.9 | 4.01 |
| COc1cc2c(c(OC)c1OC)C(=O)[C@H](O)[C@@H](c1ccc(O)cc1)O2 (racemic) | – | – | – | – | – | -1.4 | 5.1 | 17.1 | – | 0.2 | – |
| COc1cc2c(c(OC)c1O)C(=O)[C@H](O)[C@H](c1ccc3c(c1)OCO3)O2 (racemic) | – | 4.03 | 4.74 | – | 5.19 | 0.1 | 0.3 | 0.5 | – | 12.5 | – |
| COc1cc2c(c(OC)c1O)C(=O)[C@H](O)[C@@H](c1ccc(O)cc1)O2 (racemic) | – | – | 4.45 | – | – | -3.8 | 13.4 | 19.1 | – | 19.8 | – |
| COc1cc([C@@H]2Oc3cc(OC)c(O)c(OC)c3C(=O)[C@@H]2O)ccc1O (racemic) | – | 4.01 | 4.37 | – | 5.72 | -0.2 | 0.5 | 1.6 | – | 15.4 | – |
| COc1cc([C@@H]2Oc3cc(OC)c(OC)c(OC)c3C(=O)[C@@H]2O)cc(OC)c1OC (racemic) | – | – | – | – | 4.71 | 2.1 | 9.2 | 15.1 | – | 28.9 | – |
| COc1cc2c(c(OC)c1OC)C(=O)[C@H](O)[C@H](c1ccc3c(c1)OCO3)O2 (racemic) | – | 4.10 | – | – | – | 1.4 | 5.4 | 4.5 | – | 0.8 | – |
| O=C1O[C@H]([C@@H](O)CO)C(O)=C1O [ASCORBIC ACID] | – | 3.59 | 3.81 | – | – | – | – | – | – | – | – |
| COc1ccc([C@@H]2Oc3cc(OC)c(O)c(OC)c3C(=O)[C@@H]2O)cc1OC (racemic) | – | 4.30 | 4.44 | – | – | 2.9 | 19.8 | 22 | – | 74.3 | 4.80 |
